A word on the inhibition: it is the share of the control response that was lost under treatment. A lower inhibition goes with a weak effect.

The source made the active and inactive calls. The rule behind the calls is not given here. Square brackets hold non-standard residues; d marks the D form. Peptide text beside a SMILES is read from it.

We go through eleven molecules from ChEMBL document CHEMBL3797098, “An in Vitro and in Vivo Investigation of Bivalent Ligands That Display Preferential Binding and Functional Activity for Different Melanocortin Receptor Homodimers” (J Med Chem, 2016).

The target in data set [1] is Melanocortin receptor 3 (Mus musculus) (UniProt P33033). As to the kind of experiment: Agonist activity at mouse MC3R expressed in HEK293 cells assessed as cAMP accumulation at 100 uM incubated for 2 hrs by alphascreen assay. Format: functional, cell-based. The method, boiled down: (§1)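 cAMP response at 100 μM in stably transfected HEK293 cells (mouse MC3R-Flag, MC4R or MC5R), expressed as % of maximal NDP-MSH signal. AlphaScreen readout after 2 h room-temperature stimulation in IBMX-containing HBSS buffer, pH 7.4. Duplicate points, at least three independent experiments.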
A general note: Changes in cAMP serve as a functional read-out for many G protein-coupled receptors.

For data set [2], the target named is Melanocortin receptor 5 (Mus musculus) (UniProt P41149). As to the kind of experiment: Agonist activity at mouse MC5R expressed in HEK293 cells assessed as cAMP accumulation at 100 uM incubated for 2 hrs by alphascreen assay. Format: functional, cell-based. The method, boiled down: as §1
The target in data set [3] is Melanocyte-stimulating hormone receptor (Mus musculus) (UniProt Q01727). The data set is described as follows: Agonist activity at mouse MC1R expressed in HEK293 cells assessed as cAMP accumulation incubated for 2 hrs by alphascreen assay relative to Ac-His-DPhe-Arg-Trp-NH2. Format: functional, cell-based. Put shortly:
(§2)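 HEK293 cells stably expressing mouse MC1R, MC3R (Flag-tagged), MC4R or MC5R, 10,000 cells/well, stimulated with ligand at 10^-13 to 10^-4 M for 2 h at room temperature in HBSS stimulation buffer with 0.5 mM IBMX, 0.1% BSA, pH 7.4. cAMP read by AlphaScreen competition after a further 2 h with donor beads.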

Data set [4] relates to Mus musculus. The data set is described as follows: Reduction in food intake in male 129/Sv x C57BL/6J mouse at 2.5 to 5 nmol, icv measured at 2 to 5 hrs post dose. The class given is functional, organism-based.
For data set [5], the system named is Mus musculus. As to the kind of experiment: Effect on body weight in male 129/Sv x C57BL/6J mouse at 2.5 to 5 nmol, icv measured at 2 to 72 hrs post dose. The conditions noted are these: in vivo, icv_or_intrathecal. Format: ADME, organism-based. Put shortly: (§3)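 Crossover design in mice aged 8 weeks with lateral-ventricle cannulas (placement validated by PYY3-36), chow ad libitum, 12-h light/dark. Single ICV injection of 1.0, 2.5 or 5.0 nmol in 3 µL saline, or saline alone, 2 h before lights out. Food intake and body weight weighed at 0, 2, 4, 6, 8, 24, 48, 72 h. One-way ANOVA with Bonferroni test versus saline.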

The subject of data set [6] is Mus musculus. The data set is described as follows: Reduction in food intake in female 129/Sv x C57BL/6J mouse at 2.5 to 5 nmol, icv measured at 48 to 72 hrs post dose. The class given is functional, organism-based. The method, boiled down:
as §3

Data set [7] concerns Mus musculus. As to the kind of experiment: Reduction in food intake in icv dosed male 129/Sv x C57BL/6J mouse measured at 2 to 72 hrs post dose. The class given is functional, organism-based. The method, boiled down:
as §3

Data set [8] relates to Mus musculus. The data set is described as follows: Effect on body weight in female 129/Sv x C57BL/6J mouse at 2.5 to 5 nmol, icv measured at 2 to 72 hrs post dose. The class given is ADME, organism-based. The conditions noted are these: in vivo, icv_or_intrathecal. The method, boiled down:
as §3

The subject of data set [9] is Mus musculus. As to the kind of experiment: Reduction in food intake in male 129/Sv x C57BL/6J mouse at 2.5 to 5 nmol, icv measured at 24 to 72 hrs post dose. The class given is functional, organism-based. Put shortly:
as §3

Data set [10] deals with Mus musculus. As to the kind of experiment: Reduction in food intake in female 129/Sv x C57BL/6J mouse at 2.5 to 5 nmol, icv measured at 24 hrs post dose. The class given is functional, organism-based. Put shortly:
as §3

In data set [11] the test system is Mus musculus. As to the kind of experiment: Toxicity in male 129/Sv x C57BL/6J mouse assessed as drug tolerability at 2.5 and 5 nmol, icv measured at 2 to 72 hrs post dose. The following applies: in vivo. Format: organism-based.
Data set [12] relates to Mus musculus. The data set is described as follows: Reduction in food intake in female 129/Sv x C57BL/6J mouse at 2.5 to 5 nmol, icv measured at 2 to 8 hrs post dose. Format: functional, organism-based. Put shortly: as §3
Data set [13] addresses Melanocortin receptor 3 (Mus musculus) (UniProt P33033). As to the kind of experiment: Displacement of 125I-NDP-MSH from mouse MC3R expressed in HEK293 cells at 100 uM incubated for 1 hr by gamma counting analysis. The class given is cell-based. The method, boiled down: (§4)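 Mouse MC3R-Flag transiently transfected into HEK293 cells using FuGene6 two days before assay. Cells exposed 1 h at 37°C to 125I-NDP-MSH (100,000 cpm/well) plus competitor at 10^-12 to 10^-4 M in DMEM/0.1% BSA, then washed, lysed and gamma counted. Nonspecific binding defined with 10^-6 M NDP-MSH. Duplicates, ≥2 independent experiments.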

Data set [14] addresses Melanocortin receptor 4 (Mus musculus) (UniProt P56450). The data set is described as follows: Agonist activity at mouse MC4R expressed in HEK293 cells assessed as cAMP accumulation incubated for 2 hrs by alphascreen assay relative to Ac-His-DPhe-Arg-Trp-NH2. The class given is functional, cell-based. Put shortly: as §2
In data set [15] the target is Melanocortin receptor 5 (Mus musculus) (UniProt P41149). The data set is described as follows: Agonist activity at mouse MC5R expressed in HEK293 cells assessed as cAMP accumulation incubated for 2 hrs by alphascreen assay relative to Ac-His-DPhe-Arg-Trp-NH2. The class given is functional, cell-based. The method, boiled down:
as §2

Data set [16] deals with Melanocortin receptor 3 (Mus musculus) (UniProt P33033). As to the kind of experiment: Displacement of 125I-NDP-MSH from mouse MC3R expressed in HEK293 cells incubated for 1 hr by gamma counting analysis relative to Ac-His-DPhe-Arg-Trp-NH2. Format: cell-based. The method, boiled down: as §4
(Displacement assays read how much labelled ligand stays bound in the presence of the test substance.)

Data set [17] addresses Melanocortin receptor 4 (Mus musculus) (UniProt P56450). As to the kind of experiment: Agonist activity at mouse MC4R expressed in HEK293 cells assessed as cAMP accumulation at 100 uM incubated for 2 hrs by alphascreen assay. The class given is functional, cell-based. The method, boiled down: as §1
The target is the same in data set [18]. As to the kind of experiment: Displacement of 125I-NDP-MSH from mouse MC4R expressed in HEK293 cells incubated for 1 hr by gamma counting analysis relative to Ac-His-DPhe-Arg-Trp-NH2. The class given is cell-based. The method, boiled down: (§5)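 Whole HEK293 cells stably expressing mouse MC1R or MC4R, grown to 90-100% confluency, incubated 1 h at 37°C in DMEM/0.1% BSA with 125I-NDP-MSH (100,000 cpm/well) and unlabeled ligand at 10^-12 to 10^-4 M. After one wash, cells lysed with NaOH/Triton X-100 and gamma counted. Nonspecific binding defined with 10^-6 M NDP-MSH.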

Data set [19] addresses Melanocyte-stimulating hormone receptor (Mus musculus) (UniProt Q01727). As to the kind of experiment: Displacement of 125I-NDP-MSH from mouse MC1R expressed in HEK293 cells incubated for 1 hr by gamma counting analysis relative to Ac-His-DPhe-Arg-Trp-NH2. Format: cell-based. Put shortly: as §5

Melanocyte-stimulating hormone receptor (Mus musculus), sequence (Q01727 whole entry, looked up): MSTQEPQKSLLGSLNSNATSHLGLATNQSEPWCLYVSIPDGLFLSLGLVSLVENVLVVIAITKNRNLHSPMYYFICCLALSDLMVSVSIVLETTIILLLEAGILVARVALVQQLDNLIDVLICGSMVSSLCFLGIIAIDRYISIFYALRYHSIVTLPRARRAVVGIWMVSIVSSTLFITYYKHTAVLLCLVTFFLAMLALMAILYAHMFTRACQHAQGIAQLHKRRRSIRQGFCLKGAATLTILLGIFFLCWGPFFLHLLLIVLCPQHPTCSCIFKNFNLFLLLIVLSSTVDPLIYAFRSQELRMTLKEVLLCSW
Melanocortin receptor 4 (Mus musculus), sequence (P56450 whole entry): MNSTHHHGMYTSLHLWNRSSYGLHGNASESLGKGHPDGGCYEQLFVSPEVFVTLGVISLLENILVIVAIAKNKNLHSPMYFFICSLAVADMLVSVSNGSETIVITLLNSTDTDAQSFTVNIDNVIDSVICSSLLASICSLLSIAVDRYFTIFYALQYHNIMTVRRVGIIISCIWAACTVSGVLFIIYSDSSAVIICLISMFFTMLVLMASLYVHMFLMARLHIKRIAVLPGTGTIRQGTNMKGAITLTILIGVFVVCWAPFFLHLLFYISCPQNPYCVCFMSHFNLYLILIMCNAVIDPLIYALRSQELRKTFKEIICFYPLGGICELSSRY
Melanocortin receptor 5 (Mus musculus), sequence (P41149 whole entry): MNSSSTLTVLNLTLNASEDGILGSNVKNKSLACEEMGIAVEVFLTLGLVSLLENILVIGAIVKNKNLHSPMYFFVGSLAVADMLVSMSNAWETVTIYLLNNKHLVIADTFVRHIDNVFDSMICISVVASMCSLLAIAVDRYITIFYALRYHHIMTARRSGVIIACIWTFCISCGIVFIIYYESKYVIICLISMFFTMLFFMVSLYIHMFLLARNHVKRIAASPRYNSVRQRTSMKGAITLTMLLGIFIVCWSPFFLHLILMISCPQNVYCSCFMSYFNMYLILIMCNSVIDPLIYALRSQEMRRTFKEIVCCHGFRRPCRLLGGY
Melanocortin receptor 3 (Mus musculus), sequence (P33033 whole entry): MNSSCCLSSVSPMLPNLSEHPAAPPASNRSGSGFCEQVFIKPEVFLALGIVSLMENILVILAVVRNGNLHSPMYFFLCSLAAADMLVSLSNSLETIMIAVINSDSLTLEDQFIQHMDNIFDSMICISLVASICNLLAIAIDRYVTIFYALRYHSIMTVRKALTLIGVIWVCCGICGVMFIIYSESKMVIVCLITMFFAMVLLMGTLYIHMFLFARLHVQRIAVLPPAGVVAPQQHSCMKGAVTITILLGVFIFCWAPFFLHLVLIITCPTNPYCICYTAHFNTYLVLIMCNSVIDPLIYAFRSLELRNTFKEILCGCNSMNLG

Turning to `CC(=O)N[C@@H](Cc1c[nH]cn1)C(=O)N[C@H](Cc1ccc2ccccc2c1)C(=O)N[C@@H](CCCN=C(N)N)C(=O)N[C@@H](Cc1c[nH]c2ccccc12)C(N)=O`, the Activity was 45% in data set [1] and 75% in [2].
For the molecule `CC(=O)N[C@H](Cc1cnc[nH]1)C(=O)N[C@H](Cc1ccccc1)C(=O)N[C@@H](CCCNC(=N)N)C(=O)N[C@H](Cc1c[nH]c2ccccc12)C(=O)N1CCC[C@@H]1C(=O)NCC(=O)N1CCC[C@@H]1C(=O)NCC(=O)N1CCC[C@@H]1C(=O)NCC(=O)N1CCC[C@@H]1C(=O)NCC(=O)N1CCC[C@@H]1C(=O)NCC(=O)N1CCC[C@H]1C(=O)NCC(=O)N[C@@H](Cc1cnc[nH]1)C(=O)N[C@H](Cc1ccccc1)C(=O)N[C@@H](CCCNC(=N)N)C(=O)N[C@@H](Cc1c[nH]c2ccccc12)C(N)=O`, the Ratio EC50 in data set [3] was determined as 3.
As to `CC(=O)N[C@@H](Cc1cnc[nH]1)C(=O)N[C@H](Cc1ccccc1)C(=O)N[C@@H](CCCNC(=N)N)C(=O)N[C@@H](Cc1c[nH]c2ccccc12)C(=O)NCCCOCCOCCOCCCNC(=O)COCC(=O)N[C@@H](Cc1cnc[nH]1)C(=O)N[C@H](Cc1ccccc1)C(=O)N[C@@H](CCCNC(=N)N)C(=O)N[C@@H](Cc1c[nH]c2ccccc12)C(N)=O`, the result in the data set with Mus musculus [4] and in the data set with Mus musculus [10] was Active. Further, the Activity entry in the data set on Mus musculus [5] is “Non-toxic”; in the data set with Mus musculus [7] it was “Dose-dependent effect”; in the data set with Mus musculus [8], “Non-toxic”; with Mus musculus [11], “Non-toxic”. For the same molecule, the result in the data set with Mus musculus [6], in the data set with Mus musculus [9] and in the data set on Mus musculus [12] was inactive.
As to `N=C(N)NCCC[C@H](NC(=O)[C@@H](Cc1ccccc1)NC(=O)[C@H](Cc1cnc[nH]1)NC(=O)COCC(=O)NCCCOCCOCCOCCCN)C(=O)N[C@@H](Cc1c[nH]c2ccccc12)C(N)=O`, the Ratio EC50 in [3] is 0.6; in data set [14], 0.7; in data set [15], 2. In data set [13], this molecule yielded an inhibition of 78%.
For the molecule `CC(=O)N[C@@H](Cc1cnc[nH]1)C(=O)N[C@H](Cc1ccc2ccccc2c1)C(=O)N[C@@H](CCCNC(=N)N)C(=O)N[C@@H](Cc1c[nH]c2ccccc12)C(=O)NCCCOCCOCCOCCCNC(=O)COCC(=O)N[C@@H](Cc1cnc[nH]1)C(=O)N[C@H](Cc1ccc2ccccc2c1)C(=O)N[C@@H](CCCNC(=N)N)C(=O)N[C@@H](Cc1c[nH]c2ccccc12)C(N)=O`, the values for the Activity in data set [1] and in data set [17] were 80% and 85%, respectively. In addition, the Ratio IC50 in data set [16] came to 4; in [18], 2.
As to `CC(=O)N[C@@H](Cc1cnc[nH]1)C(=O)N[C@H](Cc1ccc2ccccc2c1)C(=O)N[C@@H](CCCNC(=N)N)C(=O)N[C@@H](Cc1c[nH]c2ccccc12)C(=O)NCCCOCCOCCOCCCNC(=O)COCC(N)=O`, the values for the Activity in data set [1] and in data set [17] were 40% and 20%, respectively. Further, in data set [19], the Ratio IC50 is 2.
For `N=C(N)NCCC[C@H](NC(=O)[C@@H](Cc1ccccc1)NC(=O)[C@H](Cc1cnc[nH]1)NC(=O)CNC(=O)[C@@H]1CCCN1C(=O)CNC(=O)[C@@H]1CCCN1C(=O)CNC(=O)[C@@H]1CCCN1C(=O)CNC(=O)[C@@H]1CCCN1C(=O)CNC(=O)[C@@H]1CCCN1C(=O)CNC(=O)[C@@H]1CCCN1)C(=O)N[C@@H](Cc1c[nH]c2ccccc12)C(N)=O` (H-PGPGPGPGPGPGH[dF]RW-NH2), the Ratio EC50 in data set [3] turned out to be 0.9; in data set [15], 2.
As for `CC(=O)N[C@H](Cc1cnc[nH]1)C(=O)N[C@H](Cc1ccccc1)C(=O)N[C@@H](CCCNC(=N)N)C(=O)N[C@H](Cc1c[nH]c2ccccc12)C(=O)N1CCC[C@@H]1C(=O)NCC(=O)N1CCC[C@@H]1C(=O)NCC(=O)N1CCC[C@@H]1C(=O)NCC(=O)N1CCC[C@@H]1C(=O)NCC(=O)N1CCC[C@@H]1C(=O)NCC(=O)N1CCC[C@H]1C(=O)NCC(N)=O`, the Ratio EC50 in data set [3] turned out to be 2; in data set [14], 0.2. This molecule yielded an inhibition in data set [13] of 85%.
For the molecule `CC(=O)N[C@@H](Cc1cnc[nH]1)C(=O)N[C@H](Cc1ccccc1)C(=O)N[C@@H](CCCNC(=N)N)C(=O)N[C@@H](Cc1c[nH]c2ccccc12)C(=O)NCCCOCCOCCOCCCNC(=O)COCC(N)=O`, the Ratio IC50 in data set [16] amounted to 6; in data set [19], 2.
Take `N=C(N)NCCC[C@H](NC(=O)[C@@H](Cc1ccc2ccccc2c1)NC(=O)[C@H](Cc1cnc[nH]1)NC(=O)COCC(=O)NCCCOCCOCCOCCCN)C(=O)N[C@@H](Cc1c[nH]c2ccccc12)C(N)=O`: the Ratio IC50 in data set [16] and in [19] was 1 in each case. Moreover, the Activity in data set [17] amounted to 40%.
`CC(=O)N[C@@H](Cc1cnc[nH]1)C(=O)N[C@H](Cc1ccccc1)C(=O)N[C@@H](CCCNC(=N)N)C(=O)N[C@@H](Cc1c[nH]c2ccccc12)C(N)=O` returned an inhibition in data set [13] of 60%.
